Converted amounts (≈) assume the structure as drawn.
Tests used:
[1] = system: Micrococcus flavus; assay: Antibacterial activity against Micrococcus flavus ATCC 10240 at […] degC measured after 72 hr by microdilution method; format: functional; conditions: ATCC 10240, 72 h
How it was run: (§1)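 Bactericidal endpoint: after the 24 h broth microdilution (1.0×10⁴ CFU per well, LB broth, […] °C), wells were serially subcultured into plates of fresh broth and incubated a further 72 h. MBC was the lowest concentration with no visible growth, taken as 99.5% killing of the original inoculum.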

[2] = system: Aspergillus fumigatus; assay: Antifungal activity against plant isolate Aspergillus fumigatus at 28 degC measured after 72 hr by microdilution method; format: functional
How it was run: (§2)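 Fungi were kept on malt agar at 4 °C. Spores were washed off with sterile 0.85% saline containing 0.1% Tween 80 and adjusted to about 1.0×10⁵ per well. Compounds were dissolved in DMSO (1 mg/ml stock) and serially diluted in malt broth with inoculum in 96-well plates, 72 h at 28 °C, for MIC. MFC came from subculture into fresh broth for a further 72 h at 28 °C.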

[3] = system: Penicillium ochrochloron; assay: Antifungal activity against Penicillium ochrochloron ATCC 9112 at 28 degC measured after 72 hr by microdilution method; format: functional; conditions: ATCC 9112, 72 h; how it was run: as §2
[4] = system: Listeria monocytogenes; assay: Antibacterial activity against Listeria monocytogenes NCTC 7973 at […] degC measured after 24 hr by microdilution method; format: functional; conditions: NCTC 7973, 24 h
How it was run: (§3)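 Bacteria suspended in sterile saline at 1.0×10⁵ CFU/ml and added at 1.0×10⁴ CFU per well to LB broth with compound (1 mg/ml) in 96-well plates. Incubated 24 h at […] °C. MIC was the lowest concentration without visible growth under a binocular microscope. OD 655 nm was read against a blank and a positive control.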

[5] = system: Pseudomonas aeruginosa; assay: Antibacterial activity against Pseudomonas aeruginosa ATCC 27853 at […] degC measured after 72 hr by microdilution method; format: functional; conditions: ATCC 27853, 72 h; how it was run: as §1
[6] = system: Escherichia coli; assay: Antibacterial activity against Escherichia coli ATCC 35210 at […] degC measured after 24 hr by microdilution method; format: functional; conditions: ATCC 35210, 24 h; how it was run: as §3
[7] = system: Proteus mirabilis; assay: Antibacterial activity against Proteus mirabilis at […] degC measured after 72 hr by microdilution method; format: functional; how it was run: as §1
[8] = system: Talaromyces funiculosus; assay: Antifungal activity against Talaromyces funiculosus ATCC 36839 at 28 degC measured after 72 hr by microdilution method; format: functional; conditions: ATCC 36839, 72 h; how it was run: as §2
[9] = system: Aspergillus versicolor; assay: Antifungal activity against Aspergillus versicolor ATCC 11730 at 28 degC measured after 72 hr by microdilution method; format: functional; conditions: ATCC 11730, 72 h; how it was run: as §2
[10] = system: Aspergillus niger; assay: Antifungal activity against Aspergillus niger ATCC 6275 at 28 degC measured after 72 hr by microdilution method; format: functional; conditions: ATCC 6275, 72 h; how it was run: as §2
[11] = system: Staphylococcus aureus; assay: Antibacterial activity against Staphylococcus aureus ATCC 6538 at […] degC measured after 24 hr by microdilution method; format: functional; conditions: ATCC 6538, 24 h; how it was run: as §3
[12] = system: Escherichia coli; assay: Antibacterial activity against Escherichia coli ATCC 35210 at […] degC measured after 72 hr by microdilution method; format: functional; conditions: ATCC 35210, 72 h; how it was run: as §1
[13] = system: Salmonella typhimurium; assay: Antibacterial activity against Salmonella enterica subsp. enterica serovar Typhimurium ATCC 13311 at […] degC measured after 24 hr by microdilution method; format: functional; conditions: ATCC 13311, 24 h; how it was run: as §3
[14] = system: Pseudomonas aeruginosa; assay: Antibacterial activity against Pseudomonas aeruginosa ATCC 27853 at […] degC measured after 24 hr by microdilution method; format: functional; conditions: ATCC 27853, 24 h; how it was run: as §3
[15] = system: Micrococcus flavus; assay: Antibacterial activity against Micrococcus flavus ATCC 10240 at […] degC measured after 24 hr by microdilution method; format: functional; conditions: ATCC 10240, 24 h; how it was run: as §3
[16] = system: Trichoderma viride; assay: Antifungal activity against Hypocrea rufa IAM 5061 at 28 degC measured after 72 hr by microdilution method; format: functional; conditions: IAM 5061, 72 h; how it was run: as §2
[17] = system: Proteus mirabilis; assay: Antibacterial activity against Proteus mirabilis at […] degC measured after 24 hr by microdilution method; format: functional; how it was run: as §3
[18] = system: Staphylococcus aureus; assay: Antibacterial activity against Staphylococcus aureus ATCC 6538 at […] degC measured after 72 hr by microdilution method; format: functional; conditions: ATCC 6538, 72 h; how it was run: as §1
[19] = system: Listeria monocytogenes; assay: Antibacterial activity against Listeria monocytogenes NCTC 7973 at […] degC measured after 72 hr by microdilution method; format: functional; conditions: NCTC 7973, 72 h; how it was run: as §1
[20] = system: Fulvia fulva; assay: Antifungal activity against Passalora fulva TK5318 at 28 degC measured after 72 hr by microdilution method; format: functional; conditions: TK5318, 72 h; how it was run: as §2
[21] = system: Salmonella typhimurium; assay: Antibacterial activity against Salmonella enterica subsp. enterica serovar TyphimuriumATCC 13311 at […] degC measured after 72 hr by microdilution method; format: functional, Salmonella enterica subsp. enterica serovar Typhimurium; conditions: ATCC 13311, 72 h; how it was run: as §1
[22] = system: Aspergillus flavus; assay: Antifungal activity against Aspergillus flavus ATCC 9643 at 28 degC measured after 72 hr by microdilution method; format: functional; conditions: ATCC 9643, 72 h; how it was run: as §2
[23] = system: Bacillus cereus; assay: Antibacterial activity against clinical isolate Bacillus cereus at […] degC measured after 72 hr by microdilution method; format: functional; how it was run: as §1
[24] = system: Bacillus cereus; assay: Antibacterial activity against clinical isolate Bacillus cereus at […] degC measured after 24 hr by microdilution method; format: functional; how it was run: as §3

SMILES | MBC [1] [µM] | MFC [2] [µM] | MIC [2] [µM] | MFC [3] [µM] | MIC [3] [µM] | MIC [4] [µM] | MBC [5] [µM] | MIC [6] [µM] | MBC [7] [µM] | MFC [8] [µM] | MIC [8] [µM] | MFC [9] [µM] | MIC [9] [µM] | MFC [10] [µM] | MIC [10] [µM] | MIC [11] [µM] | MBC [12] [µM] | MIC [13] [µM] | MIC [14] [µM] | MIC [15] [µM] | other results
COc1cc(Cc2nnc(Nc3ccc(Cl)cc3)s2)c(S(=O)(=O)N2CCCC2)cc1OC | 40.4 (≈ 20 µg/mL) | 40.4 (≈ 20 µg/mL) | 20.2 (≈ 10 µg/mL) | 40.4 (≈ 20 µg/mL) | 20.2 (≈ 10 µg/mL) | 40.4 (≈ 20 µg/mL) | 40.4 (≈ 20 µg/mL) | 15.2 (≈ 7.52 µg/mL) | 40.4 (≈ 20 µg/mL) | 20.2 (≈ 10 µg/mL) | 10.1 (≈ 5 µg/mL) | 40.4 (≈ 20 µg/mL) | 20.2 (≈ 10 µg/mL) | 40.4 (≈ 20 µg/mL) | 20.2 (≈ 10 µg/mL) | 20.2 (≈ 10 µg/mL) | 40.4 (≈ 20 µg/mL) | 10.1 (≈ 5 µg/mL) | 20.2 (≈ 10 µg/mL) | 20.2 (≈ 10 µg/mL) | MFC [16]: 20.2 µM (≈ 10 µg/mL); MIC [16]: 10.1 µM (≈ 5 µg/mL); MIC [17]: 20.2 µM (≈ 10 µg/mL); MBC [18]: 40.4 µM (≈ 20 µg/mL); MBC [19]: 40.4 µM (≈ 20 µg/mL); MFC [20]: 20.2 µM (≈ 10 µg/mL); MIC [20]: 10.1 µM (≈ 5 µg/mL); MBC [21]: 20.2 µM (≈ 10 µg/mL); MFC [22]: 40.4 µM (≈ 20 µg/mL); MIC [22]: 20.2 µM (≈ 10 µg/mL); MBC [23]: 40.4 µM (≈ 20 µg/mL); MIC [24]: 20.2 µM (≈ 10 µg/mL)
COc1cc(Cc2nnc(Nc3ccc([N+](=O)[O-])cc3)s2)c(S(=O)(=O)N2CCCCC2)cc1OC | 38.6 (≈ 20.1 µg/mL) | 38.6 (≈ 20.1 µg/mL) | 19.3 (≈ 10 µg/mL) | 38.6 (≈ 20.1 µg/mL) | 19.3 (≈ 10 µg/mL) | 19.3 (≈ 10 µg/mL) | 19.3 (≈ 10 µg/mL) | 19.3 (≈ 10 µg/mL) | 77.2 (≈ 40.1 µg/mL) | 38.6 (≈ 20.1 µg/mL) | 19.3 (≈ 10 µg/mL) | 38.6 (≈ 20.1 µg/mL) | 19.3 (≈ 10 µg/mL) | 38.6 (≈ 20.1 µg/mL) | 19.3 (≈ 10 µg/mL) | 38.6 (≈ 20.1 µg/mL) | 38.6 (≈ 20.1 µg/mL) | 9.7 (≈ 5.04 µg/mL) | 9.7 (≈ 5.04 µg/mL) | 19.3 (≈ 10 µg/mL) | MFC [16]: 19.3 µM (≈ 10 µg/mL); MIC [16]: 9.7 µM (≈ 5.04 µg/mL); MIC [17]: 38.6 µM (≈ 20.1 µg/mL); MBC [18]: 77.2 µM (≈ 40.1 µg/mL); MBC [19]: 77.2 µM (≈ 40.1 µg/mL); MFC [20]: 19.3 µM (≈ 10 µg/mL); MIC [20]: 9.7 µM (≈ 5.04 µg/mL); MBC [21]: 19.3 µM (≈ 10 µg/mL); MFC [22]: 38.6 µM (≈ 20.1 µg/mL); MIC [22]: 19.3 µM (≈ 10 µg/mL); MBC [23]: 38.6 µM (≈ 20.1 µg/mL); MIC [24]: 19.3 µM (≈ 10 µg/mL)

— ChEMBL document CHEMBL3045677, “Sulfonamide-1,2,4-thiadiazole derivatives as antifungal and antibacterial agents: synthesis, biological evaluation, lipophilicity, and conformational studies” (2010)
